Source: paper PMC7702297 (Journal of the American Chemical Society, 2020)
Like-named read-outs stand apart in the source and are kept apart here.

Legend:
[1] = test system: RAW 264.7 macrophage cells; assay: Protection from PMA-induced cytotoxicity; type: cell-based
RAW 264.7 cells = assay: Cytotoxicity
[2] = test system: RAW 264.7 macrophage cells; assay: Intracellular ROS by DHE fluorescence in PMA-treated macrophages; type: cell-based; conditions: PMA 1 μg/mL 3 h; DHE 10 μM 30 min
[3] = H2S release measured with H2S-sensitive electrochemical probe; type: physicochemical
[4] = Conventional and cryogenic TEM of self-assembled nanostructures; type: physicochemical
Static light scattering = type: physicochemical; conditions: average
[5] = Nile Red assay, critical aggregation concentration; type: physicochemical; conditions: Nile Red fluorescence; 10 mM phosphate buffer pH 7.4, room temperature
Method in brief: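 Test compound dissolved in 10 mM phosphate buffer pH 7.4 at room temperature, where it self-assembles. Nile Red fluorescence intensity was recorded across a series of test compound concentrations. CAC was calculated from the rise in intensity with concentration, taken as Nile Red solubilisation in the hydrophobic domain.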

[6] = PMA 2 μg/mL 3 h, Cys 800 μM, AdKOKOEE and AdKSKSE 200 μM (+ Cys), GYY4137 and Na2S 400 μM, Figure 4B
[7] = conventional and cryo-TEM, PB 10 mM pH 7.4, 1 mM

## N[C@@H](CS)C(=O)O [Cys, cysteine, reference compound]
[1]; [6]
  protective effect on viability of PMA-treated cells: Neither treatment with Cys alone nor treatment with a combination of the non-H2S-releasing control peptide (AdKOKOEE) and Cys showed any protective effect

## C1COCCN1.COc1ccc(P(=S)(S)N2CCOCC2)cc1 (stereo not drawn) [GYY4137, reference compound]
[1]
  protective effect on viability of PMA-treated cells: Neither affected cell viability

## [Na+].[Na+].[S-2] [Na2S, sodium sulfide, reference compound]
[1]
  protective effect on viability of PMA-treated cells: Neither affected cell viability

## CCCCCCCCCCCCCC(=O)O[C@@H]1[C@@H](C)[C@@]2(O)[C@@H](C=C(CO)C[C@]3(O)C(=O)C(C)=C[C@@H]23)[C@@H]2C(C)(C)[C@]12OC(C)=O [PMA, phorbol 12-myristate 13-acetate]
RAW 264.7 cells; Figure 4A
  concentration inducing significant cytotoxicity: ≥ 1000 ng/mL
RAW 264.7 cells; PMA 2 μg/mL
  cell viability after PMA alone: 67%
[2]
  ROS level (DHE red fluorescent signal) after PMA alone, versus untreated cells: much brighter

## AdKOKOEE
[1]; [6]
  protective effect on viability of PMA-treated cells: Neither treatment with Cys alone nor treatment with a combination of the non-H2S-releasing control peptide (AdKOKOEE) and Cys showed any protective effect

## AdKSKSE
[1]; [6]
  protective effect on viability of PMA-treated cells: some cell protective ability, but it was not as good as AdKSKSEE
[3]; Figure S13, both contain two SATO units and release similar amounts
  H2S release rate relative to AdKsKsEE: somewhat faster
[4]; conventional TEM, UA stained, PB 10 mM pH 7.4, 100 μM
  average length of short nanoworms: 33±2 nm

## AdKSKSEE
Static light scattering
  aggregation number (molecules per crescent nanostructure): 600
[1]; PMA 2 μg/mL, AdKSKSEE 200 μM + Cys 800 μM, 3 h, three experiments with five replicates
  cell viability on co-treatment with PMA: 95%
[3]; PHDC 1 mM + Cys 4 mM in PB at rt, electrochemical probe, average of three runs
  H2S release peaking time: 125 ± 15 min
[3]; PHDC 1 mM in PB at rt, no Cys, electrochemical probe
  H2S release without Cys: minimal H2S was detected
[4]; [7]
  average external diameter of crescent nanostructures: 28±3 nm
  average width of crescent nanostructures: 5±1 nm
[4]; nanocrescent volume from TEM dimensions divided by estimated molecular volume
  aggregation number, estimate from nanocrescent volume: 560
[5]
  critical aggregation concentration (CAC): 27 µM
